TRPML3 ag – human TRPML3 channel agonists, primary screen, cell-based, HEK293 TRPML3-YFP, Fluo-8 calcium fluorescence, 3 µM. 220,000 tested, 0.29% active. activation, % at 3 µM. Mucolipin-3 (Homo sapiens), Q8TDD5. 100% = the carbachol control signal;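 active = activation above its plate's cutoff, the mean activation of the plate's test wells plus 3 SD, cut at about 12% in these data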
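Test system – HEK293 line with stable expression of human TRPML3-YFP channel · Control set – carbachol 87 µM final as high control (100%), DMSO as low control (0%) · Signal – Fluo-8 calcium dye fluorescence, ex 470-495, em 515-575 nm · Incubation – 1-h 37 °C dye load, 5-s basal, 120-s post-compound reads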
zfTRPN1 agonist – zebrafish TRPN1 channel agonists, primary screen, cell-based, HEK293, calcium fluorescence; transient receptor potential cation channel N1 (TRPN1/NompC), Danio rerio; HEK293 zebrafish TRPN1-YFP, Fluo-8 calcium fluorescence; 100% = response to 87 µM carbachol; activation, % at 3 µM; 220,000 tested, 0.18% active; AID 1424, 2008;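 active = activation above its plate's cutoff, the mean activation of test wells on that plate plus 3 SD, cut at about 19% in these data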
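Material: zebrafish TRPN1-YFP in HEK293 cells. Doses: one dose of 3 µM, 0.3% DMSO. Incubation: dye 1 h 37 °C plus 30 min RT. Measured by: intracellular calcium fluorescence with Fluo-8.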
CRFR2-BP antag – antagonists of CRF-BP/CRF-R2 complex, primary screen, cell-based, HEK293, calcium dye fluorescence, uHTS | 350,000 tested, 0.59% active | inhibition, % at 11.8 µM | CRF-induced calcium fluorescence;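 active = inhibition of the ligand-induced calcium signal above about 50% at the single tested concentration, limit read from the data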
CRFBP-R2 agonist – agonists of CRF-BP/CRF-R2 complex, primary screen, cell-based, HEK293, calcium dye fluorescence, uHTS. activation, % at 13.2 µM. CRF-binding protein / CRF receptor 2 complex (human). calcium dye fluorescence (FLIPR); percent of saturating CRF peptide response. 350,000 tested, 0.46% active;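 active = activation of at least 50%, plus an integration ratio under a set limit after plate pattern correction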
GPR7 antagonist – GPR7 receptor antagonists, primary screen, cell-based, fluorescence, single concentration; GPR7-expressing cells, fluorescence antagonist assay; inhibition, % at 4.4 µM; Neuropeptides B/W receptor type 1 (Homo sapiens), P48145; 290,000 tested, 1.1% active; in the data active = inhibition above about 16%, passing the limit was not always enough;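 note: cells stimulated with the agonist NPW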
Target sequence (P48145 whole entry, looked up): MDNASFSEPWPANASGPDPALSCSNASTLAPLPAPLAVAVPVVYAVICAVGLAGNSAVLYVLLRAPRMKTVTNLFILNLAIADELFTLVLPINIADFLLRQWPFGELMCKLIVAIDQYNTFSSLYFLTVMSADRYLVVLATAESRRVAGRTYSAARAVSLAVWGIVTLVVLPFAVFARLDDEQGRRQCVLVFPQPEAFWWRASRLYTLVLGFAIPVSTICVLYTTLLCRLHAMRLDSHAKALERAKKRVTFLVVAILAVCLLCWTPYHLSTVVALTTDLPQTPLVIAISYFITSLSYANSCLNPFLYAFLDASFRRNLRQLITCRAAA
A number is an active result; – = inactive; · = not tested or not shown. Shown are actives, neighbours in structure and some others; about 2% of the full set was active somewhere.

SMILES | TRPML3 ag | zfTRPN1 agonist | CRFR2-BP antag | CRFBP-R2 agonist | GPR7 antagonist
C/C=C(\C)C(=O)OC1[C@H](OC(C)=O)C2(CO)C(CC1(C)C)C1=CCC3C4(C)CCC(O[C@@H]5O[C@H](C(=O)O)[C@@H](O[C@@H]6O[C@H](CO)[C@@H](O)[C@H](O)[C@H]6O)[C@H](O)[C@H]5O[C@H]5O[C@H](CO)[C@@H](O)[C@H](O)[C@H]5O)[C@](C)(CO)C4CCC3(C)[C@]1(C)C[C@H]2O (some centres not stated) | · | · | – | 159 | ·
Cc1cccc2c1N(CCOc1ccccc1Cl)C(=O)C2=O | – | – | – | – | –
Cc1nc2nc(C)c(NS(=O)(=O)c3cccs3)c(=O)n2[nH]1 | · | · | – | – | –
COc1c(/C=C2\SC(=Nc3ccccc3Cl)NC2=O)cccc1[N+](=O)[O-] | · | · | – | – | –
CCC(=O)N(CCC1(C(C)C)CCOC(C)(C)C1)Cc1ccco1 (configuration not stated) | – | – | – | – | –
O=C(Cn1c(=O)oc2ccccc21)NCc1ccco1 | – | – | – | – | 18
Cc1ccc(NC(=O)CSc2nnc(Cn3cnc4ccccc43)o2)c(C)c1 | – | – | 59 | – | –
O=C(CSCc1ccc(Cl)cc1)Nc1cc([N+](=O)[O-])ccc1O | 18.0 | 24.9 | – | – | –
Cc1cc(C)cc(NC(=O)C2CCCN(c3nccc(C)n3)C2)c1 (configuration not stated) | – | – | 54 | – | –
COc1cc(/C=C(\C#N)C(=O)c2c[nH]c3ccccc23)cc(OC)c1O | – | – | – | 85 | –
CC(C(=O)N1CCCC1)N(c1ccc(Cl)cc1)S(C)(=O)=O (configuration not stated) | · | · | – | – | ·
CCNC(=S)Nc1ccc(Oc2ccccc2)cc1 | – | – | – | – | –
O=C(NCCS(=O)(=O)NCc1ccccc1Cl)c1ccccc1 | · | · | – | – | ·
COc1ccc(S(=O)(=O)N2CCN(CC(=O)Nc3cc(Cl)ccc3Cl)CC2)cc1 | · | · | – | – | ·
O=C(CCN1CCN(S(=O)(=O)c2cccc([N+](=O)[O-])c2)CC1)Nc1ccccc1F | · | · | – | – | –
COc1cccc(CNc2nc(-c3cccnc3)nc3ccccc23)c1 | – | – | 96 | – | –
CSc1nc(C)c(C(=O)C[n+]2ccccc2C)cc1C#N | – | – | 72 | – | –
COC(=O)[C@@]1(Cc2ccc(OC)cc2)[C@@H]2C(=CC(=O)[C@H]2CC(=O)C(=O)N(C)C)CN1C(=O)c1ccccc1 | – | – | – | – | –
O=C(O)c1ccccc1NS(=O)(=O)c1ccc2c(c1)OCCO2 | – | – | 57 | – | –
O=C(O)c1cccc2cccc(-c3c4ccc(=O)c(O)c-4oc4c(O)c(O)ccc34)c12 | · | · | 51.2 | – | ·
Cc1cc(C)cc(N(C(=O)Cn2nnc(-c3ccccc3)n2)C(C(=O)NC2CCCCC2)c2ccccn2)c1 (configuration not stated) | – | – | – | – | –
CN1CCN(NC(=S)Nc2ccc(Oc3ccccc3)cc2)CC1 | – | – | – | – | –
Cn1ccnc1C1CCCCN1Cc1nc(-c2ccc3c(c2)OCO3)no1 (configuration not stated) | – | – | – | – | 49
COc1cc(CNC(C)(C)CO)cc(Br)c1OCc1ccc(Cl)cc1 | – | – | – | – | 37.1
COc1ccccc1NC(=O)CCc1nnc2ccc(N3CCCCC3)nn12 | · | · | – | – | –
SMILES | TRPML3 ag | zfTRPN1 agonist | CRFR2-BP antag | CRFBP-R2 agonist | GPR7 antagonist
O=C(NNC1=C(C(=O)C(F)(F)F)CCC1)c1cccc(Cl)c1 | – | – | 55 | – | –
CC(C)(C)CC(C)(C)NC(=S)NC1CCN(Cc2ccccc2)CC1 | – | – | – | – | 27
CCCCN(CC)S(=O)(=O)c1ccc(C(=O)N(CCCN(C)C)c2nc3cc(C)cc(C)c3s2)cc1 | – | – | – | – | 22.9
COc1ccc(NS(=O)(=O)c2cccc(N/C(=N\S(=O)(=O)c3ccccc3)c3ccc(F)cc3)c2)cc1 | – | – | – | – | 20.6
O=C(NC(=S)Nc1sc2c(c1C(=O)O)CCCC2)c1ccccc1 | · | · | – | – | –
CCOC(=O)c1cc(C#N)c(Oc2ccccc2OC)nc1-c1ccccc1 | – | – | 56.5 | – | –
O=C1C(=Cc2ccncc2)CCCc2ccccc21 | · | · | 70 | – | ·
NS(=O)(=O)c1ccc(NC(=S)Nc2ccc(F)c(F)c2)cc1 | – | – | 69 | – | –
O=C1OCC2=C1C(c1ccc(F)cc1)c1cc3c(cc1N2)OCCO3 (configuration not stated) | – | – | – | – | 19
Clc1ccc(Cl)c(OCCCCNCc2ccccc2)c1 | – | – | – | – | –
O=C(COC(=O)c1c(Cl)cccc1Cl)NCC1CCCO1 (configuration not stated) | · | · | – | – | –
NS(=O)(=O)c1cccc(NC(=O)c2ccccc2NS(=O)(=O)c2ccc(F)cc2)c1 | · | · | – | – | –
COc1ccc(OC(=O)N(C)C[C@H]2OCc3cn(nn3)CCCC(=O)N([C@H](C)CO)C[C@@H]2C)cc1 | · | · | – | – | ·
O=C1C=C(NCc2ccc(Cl)cc2Cl)C2(CCCCC2)O1 | – | – | – | – | 20.8
COc1ccc(OC)c(/C=c2\sc3nc(-c4cccs4)nn3c2=O)c1 | – | – | – | 174.8 | –
COc1ccc2c(c1)CCCC21NC(=O)N(CC(=O)N2CC(C)OC(C)C2)C1=O (configuration not stated) | · | · | – | – | ·
O=C(CN(Cc1ccco1)C(=O)CNS(=O)(=O)c1ccc(F)cc1)NCc1ccco1 | · | · | – | – | –
O=C1NC(=Nc2ccccc2Cl)S/C1=C\c1cccc([N+](=O)[O-])c1O | · | · | 53.0 | – | –
COc1ccc(-c2c(=O)n(OC)c3ccccc3[n+]2[O-])cc1OC | · | · | – | – | –
Oc1nc(Nc2ccc(F)cc2)sc1/C=C1\C=Nc2ccccc21 | – | – | – | – | –
NC(=O)c1c(NC(=O)c2ccccc2)sc2c1CCN(Cc1ccccc1)C2 | · | · | – | 178 | –
O=C(NC1CCCC1)c1ccc(COc2ccccc2Br)o1 | · | · | – | – | –
Cc1ccc(S(=O)(=O)NNC(=S)Nc2cccc(F)c2)cc1 | – | – | 93 | – | –
CC(C)(C)n1ncc2c(=O)n(Cc3ccccc3Br)cnc21 | · | · | – | – | ·
CCN1CCN(CC(=O)N2N=CCC2c2ccccc2)CC1 (configuration not stated) | – | – | 70 | – | –
SMILES | TRPML3 ag | zfTRPN1 agonist | CRFR2-BP antag | CRFBP-R2 agonist | GPR7 antagonist
Cc1ccc(-c2ccc(SCC(=O)NCC3CCCO3)nn2)cc1 (configuration not stated) | – | – | 83.4 | – | –
CN1C2CCC1/C(=C/c1cccn1C)C(=O)/C2=C\c1cccn1C | – | – | – | 237.3 | –
C#CCOc1ccc2c3c(c(=O)oc2c1)CCCC3 | · | · | – | – | –
CCc1nc(SCC(=O)c2c[nH]c3ccccc23)n[nH]1 | – | – | – | – | –
CCn1c(C)c(C(=O)c2ccccc2)c(C#N)c1C(=O)O | · | · | – | – | –
COc1ccc(OC2C(=O)N(Cc3ccc(F)cc3)C2c2ccc(OC)c(OC)c2)cc1 (configuration not stated) | – | – | – | – | –

Compound activity: PubChem BioAssay, several laboratories
